The subject of one experiment is Rattus norvegicus. The experiment in a line: Compound was evaluated for diarrheagenic side effects in adult male rats by intragastric administration. The class given is functional. To be noted: po. The procedure, abridged: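 Adult Charles River male rats, 210–230 g, individually housed, fasted 24 h with water ad libitum. Logarithmically graded prostaglandin doses given orally (N = 6–12). Diarrhea scored all-or-none for 8 h after dosing.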

The test system of experiment [1] is Canis familiaris. The experiment in a line: Gastric antisecretory activity in food stimulated pavlov dogs by intrapouch administration. To be noted: Canis lupus familiaris. The class given is functional. The procedure, abridged: (§1)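 Adult female beagles (6–11 kg) with innervated Pavlov gastric pouches, food-deprived 14 h with water. After 30 min basal collection, prostaglandin in buffer-ethanol vehicle given into pouch via Thomas cannula; 30 min later pouch emptied and secretion stimulated by feeding canned dog food. Juice collected at 30-min intervals over 4 h; total acid output = volume × acidity. Percent reduction from control over 4 h.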

The nature of experiment [2]: Selectivity ratio was evaluated by the quotient of diarrheal ED50 value divided by antisecretory ED50 x 10 E-3. The class given is functional. The procedure, abridged: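 Quotient of diarrheal ED50 (male rats, oral graded doses, all-or-none diarrhea over 8 h) over antisecretory ED50 (Pavlov pouch beagles, intrapouch dosing, percent reduction of food-stimulated 4-h total acid output). Antisecretory ED50 from linear regression of dose-response, 3–6 doses and 2–4 dogs per dose.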

The subject of experiment [3] is Canis familiaris. The experiment is described as follows: Gastric antisecretory activity in food stimulated pavlov dogs by intrapouch administration; Inactive at 3.0 ug/Kg. Type of experiment: functional, organism-based. The note with it: Canis lupus familiaris. The procedure, abridged:
as §1

The source made the active and inactive calls. The rule behind the calls is not given here.

For `C/C=C/C=C/[C@](C)(O)C/C=C/[C@H]1[C@H](O)CC(=O)[C@@H]1CC/C=C\CCC(=O)OC`, the ED50 in the experiment with Rattus norvegicus amounted to 0.25 mg/kg; in the experiment on Canis familiaris [1] it was 0.03 µg/kg. In addition, the Ratio in experiment [2] came to 8.
Taken in the same sequence, the figures for `C=C/C=C/[C@](C)(O)C/C=C/[C@H]1[C@H](O)CC(=O)[C@@H]1CC/C=C\CCC(=O)OC` were 0.243 mg/kg, 0.007 µg/kg and 35.
Regarding `CCCCC(C)(O)C/C=C/[C@H]1[C@H](O)CC(=O)[C@@H]1CC/C=C\CCC(=O)OC` (stereo not given in full) [ENISOPROST], the ED50 amounted to 0.049 mg/kg in the experiment with Rattus norvegicus and 0.023 µg/kg in the experiment with Canis familiaris [1]. The Ratio in experiment [2] is 2.
Turning to `COC(=O)CC/C=C\CC[C@H]1C(=O)C[C@@H](O)[C@@H]1/C=C/C[C@@](C)(O)/C=C/C1=CCCC1`, the results for the ED50 in the experiment on Rattus norvegicus and with Canis familiaris [1] were more than 3.16 mg/kg and 0.02 µg/kg, respectively. The Ratio in experiment [2] was more than 158.
In the experiment with Rattus norvegicus, `C=C/C=C(\C)[C@](C)(O)C/C=C/[C@H]1[C@H](O)CC(=O)[C@@H]1CC/C=C\CCC(=O)OC` returned an ED50 of more than 3.16 mg/kg. In addition, the ED50 result in the experiment on Canis familiaris [3] was “inactive”.
Turning to `C/C=C(C)\C=C\[C@](C)(O)C/C=C/[C@H]1[C@H](O)CC(=O)[C@@H]1CC/C=C\CCC(=O)OC`, the median effective dose (ED50) in the experiment on Rattus norvegicus amounted to 1.23 mg/kg; in the experiment on Canis familiaris [1], 0.016 µg/kg. Besides, the Ratio in experiment [2] was 76.
On the same counts, the results for `C=C/C(C)=C/[C@](C)(O)C/C=C/[C@H]1[C@H](O)CC(=O)[C@@H]1CC/C=C\CCC(=O)OC` are 1.03 mg/kg, 0.71 µg/kg and 1.4.
On the same counts, the results for `C/C=C\C=C\[C@](C)(O)C/C=C/[C@H]1[C@H](O)CC(=O)[C@@H]1CC/C=C\CCC(=O)OC` are 0.306 mg/kg, 0.009 µg/kg and 34.
Turning to `COC(=O)CC/C=C\CC[C@H]1C(=O)C[C@@H](O)[C@@H]1/C=C/C[C@@](C)(O)/C=C/C=C(C)C`, the ED50 in the experiment on Rattus norvegicus is more than 3.16 mg/kg; with Canis familiaris [1] it was 0.06 µg/kg. Moreover, in experiment [2], the Ratio is more than 53.
On the same counts, the results for `C=C(C)/C=C/[C@](C)(O)C/C=C/[C@H]1[C@H](O)CC(=O)[C@@H]1CC/C=C\CCC(=O)OC` are 0.42 mg/kg, 0.002 µg/kg and 210.
On to `C/C=C(C)/C=C/[C@](C)(O)C/C=C/[C@H]1[C@H](O)CC(=O)[C@@H]1CC/C=C\CCC(=O)OC`, for which the ED50 with Rattus norvegicus was found to be 0.185 mg/kg; with Canis familiaris [1], 0.003 µg/kg. In experiment [2], the Ratio stood at 62.
Taken in the same sequence, the figures for `COC(=O)CC/C=C\CC[C@H]1C(=O)C[C@@H](O)[C@@H]1/C=C/C[C@@](C)(O)/C=C/C(C)=C(C)C` were more than 3.16 mg/kg, 0.06 µg/kg and more than 53.

In general, ED50 refers to the dose that gives a 50% effect, or the effect in half of the subjects.

(Values after ChEMBL document CHEMBL1125375, “Synthesis and structure-activity relationships of acyclic omega chain conjugated diene analogues of enisoprost” (1992).)
